Square brackets hold non-standard residues; d marks the D form. Peptide text beside a SMILES is read from it. * marks the point of attachment. AMC = Cc1cc(=O)oc2cc(N*)ccc12; Pip = O=C(O)[C@@H]1CCCCN1; Cbz = O=C(OCc1ccccc1)*; AEEA = NCCOCCOCC(=O)O
How the values were obtained:
DPPIV [1] = target: T1, DPPIV (Homo sapiens, UniProt P27487); experiment: Kinetics of fluorogenic substrate cleavage by DPPIV; type: biochemical
APCE [2] = target: T2, APCE (Homo sapiens, UniProt Q12884); experiment: Kinetics of fluorogenic substrate cleavage by APCE; type: biochemical; conditions: for kcat, APCE / Km: pH 7.5, 22 °C, 20 min; for Km: read-out: Km, APCE
T2 sequence (Q12884 24-760 limits assumed): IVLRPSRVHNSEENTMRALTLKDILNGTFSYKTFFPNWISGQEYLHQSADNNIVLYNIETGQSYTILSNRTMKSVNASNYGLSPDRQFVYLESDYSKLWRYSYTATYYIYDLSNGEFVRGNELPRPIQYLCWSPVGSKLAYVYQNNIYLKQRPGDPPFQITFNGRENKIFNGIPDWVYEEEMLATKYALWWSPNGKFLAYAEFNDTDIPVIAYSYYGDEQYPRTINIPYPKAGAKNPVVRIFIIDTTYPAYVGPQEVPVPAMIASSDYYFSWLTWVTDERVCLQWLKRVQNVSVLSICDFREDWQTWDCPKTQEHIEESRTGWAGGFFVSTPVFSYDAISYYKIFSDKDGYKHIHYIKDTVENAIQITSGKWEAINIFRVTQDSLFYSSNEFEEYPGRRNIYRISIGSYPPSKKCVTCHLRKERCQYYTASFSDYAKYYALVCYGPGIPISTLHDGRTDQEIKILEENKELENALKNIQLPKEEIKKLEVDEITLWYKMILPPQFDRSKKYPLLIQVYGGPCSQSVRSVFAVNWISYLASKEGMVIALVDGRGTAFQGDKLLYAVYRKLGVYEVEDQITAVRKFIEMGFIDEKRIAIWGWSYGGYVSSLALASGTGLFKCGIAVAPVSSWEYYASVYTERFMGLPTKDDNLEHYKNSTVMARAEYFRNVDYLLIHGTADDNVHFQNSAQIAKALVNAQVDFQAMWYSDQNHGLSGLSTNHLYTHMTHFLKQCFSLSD

APCE [3] = target: T2, APCE; experiment: Cleavage of inhibitor by APCE during incubation; type: biochemical; conditions: for hydrolysis of inhibitor by APCE: lengthy incubations with APCE
APCE [4] = target: T2, APCE; experiment: APCE inhibition, fluorogenic substrate Z-Gly-Pro-AMC; type: biochemical; conditions: for inhibitory effect on APCE: result in words
Outline: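 Human-plasma-purified APCE in 25 mM sodium phosphate, pH 7.5, with 1.0 mM EDTA and 4% methanol; 20 min at 22 °C. Z-Gly-Pro-AMC at five concentrations (10–500 μM range) crossed with four inhibitor concentrations around the expected Ki. Released AMC followed over time (ex 360/em 460 nm) against an AMC standard curve. Competitive mode set by Lineweaver–Burk; Ki from competitive-equation fit, best fit ± standard error.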

recombinant FAP = conditions: cited from earlier work
DPPIV [5] = target: T1, DPPIV; conditions: read-out: Ki for DPPIV; cited from earlier work
FAP = conditions: read-out: Ki for FAP; cited from earlier work
[6] = test system: CSCC[C@H](N)C(=O)N[C@@H](CCC(=O)O)C(=O)N1CCC[C@H]1C(=O)N[C@@H](CC(C)C)C(=O)NCC(=O)N[C@@H](CCCNC(=N)N)C(=O)N[C@@H](CCC(N)=O)C(=O)N[C@@H](CC(C)C)C(=O)N[C@H](C(=O)N[C@@H](CO)C(=O)NCC(=O)N1CCC[C@H]1C(=O)Nc1ccc2c(C)cc(=O)oc2c1)[C@@H](C)O; experiment: Kinetics of fluorogenic substrate cleavage by APCE; type: biochemical, human; conditions: other: pH 7.5, 22 °C, 20 min
[7] = test system: CSCC[C@H](N)C(=O)N[C@@H](CCC(=O)O)C(=O)N1CCC[C@H]1C(=O)N[C@@H](CC(C)C)C(=O)NCC(=O)N[C@@H](Cc1c[nH]c2ccccc12)C(=O)N[C@@H](CCC(N)=O)C(=O)N[C@@H](CC(C)C)C(=O)N[C@H](C(=O)N[C@@H](CO)C(=O)NCC(=O)N1CCC[C@H]1C(=O)Nc1ccc2c(C)cc(=O)oc2c1)[C@@H](C)O; experiment: Kinetics of fluorogenic substrate cleavage by APCE; type: biochemical, human; conditions: other: pH 7.5, 22 °C, 20 min

T1 sequence (P27487 whole entry, species assumed): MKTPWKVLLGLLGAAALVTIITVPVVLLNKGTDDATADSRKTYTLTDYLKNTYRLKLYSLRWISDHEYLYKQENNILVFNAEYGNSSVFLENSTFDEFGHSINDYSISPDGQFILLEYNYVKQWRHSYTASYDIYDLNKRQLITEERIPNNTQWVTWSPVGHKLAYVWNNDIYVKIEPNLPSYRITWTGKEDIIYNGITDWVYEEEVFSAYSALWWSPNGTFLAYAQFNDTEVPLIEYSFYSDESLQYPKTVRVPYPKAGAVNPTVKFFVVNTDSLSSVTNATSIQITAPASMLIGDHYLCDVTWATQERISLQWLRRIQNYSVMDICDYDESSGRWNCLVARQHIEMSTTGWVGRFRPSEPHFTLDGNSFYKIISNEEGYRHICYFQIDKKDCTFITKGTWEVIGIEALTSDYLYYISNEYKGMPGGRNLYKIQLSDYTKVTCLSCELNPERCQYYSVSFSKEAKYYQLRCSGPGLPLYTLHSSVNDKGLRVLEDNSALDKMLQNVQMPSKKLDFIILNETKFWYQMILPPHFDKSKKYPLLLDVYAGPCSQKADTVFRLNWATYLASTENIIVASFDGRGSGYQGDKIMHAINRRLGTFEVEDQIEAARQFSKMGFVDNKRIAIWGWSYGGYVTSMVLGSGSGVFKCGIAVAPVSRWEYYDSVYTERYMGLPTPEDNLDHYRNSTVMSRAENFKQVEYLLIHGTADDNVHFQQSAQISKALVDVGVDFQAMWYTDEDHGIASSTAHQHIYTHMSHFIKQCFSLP

Molecule: Cc1cc(=O)oc2cc(NC(=O)[C@@H]3CCCN3C(=O)CN)ccc12 [GP-AMC, Gly-Pro-7-amido-4-methylcoumarin] (H-Gly-Pro-{AMC})
- kcat/Km of DPPIV higher than that of APCE (DPPIV [1]): ~30 fold
- kcat, DPPIV (DPPIV [1]; pH 7.5, 22 °C, 20 min): 1.985 ± 0.102 s⁻¹
- Km (DPPIV [1]; read-out: Km, DPPIV, pH 7.5, 22 °C, 20 min): 63 ± 6 µM
- kcat, APCE (APCE [2]): 0.485 ± 0.0183 s⁻¹
- Km (APCE [2]): 455 ± 42 µM
- kcat/Km of APCE lower than the other three substrates (APCE [2]; vs MEPLGRQLTSGP-AMC, MEPLGWQLTSGP-AMC, Z-GP-AMC): 6–51 fold

Molecule: CC(C)C[C@H](NC(=O)[C@H](CCC(N)=O)NC(=O)[C@H](CCCNC(=N)N)NC(=O)[C@@H](N)Cc1ccccc1)C(=O)N[C@H](C(=O)N[C@@H](CO)C(=O)NCC(=O)N1CCCC[C@H]1C(=O)N[C@@H](CC(N)=O)C(=O)N[C@@H](CCC(N)=O)C(=O)N[C@@H](CCC(=O)O)C(=O)N[C@@H](CCC(N)=O)C(=O)N[C@H](C(=O)O)C(C)C)[C@@H](C)O [Inhibitor 1, FRQLTSG-pipecolinyl-NQEQV] (H-FRQLTSG[Pip]NQEQV-OH; N-terminus assumed)
- hydrolysis of inhibitor by APCE (APCE [3]): slowly hydrolyzed

Molecule: CC(C)[C@H](NC(=O)[C@H](CCC(N)=O)NC(=O)[C@H](CCC(=O)O)NC(=O)[C@H](CCC(N)=O)NC(=O)[C@H](CC(N)=O)NC(=O)[C@@H]1CCCCN1C(=O)CNC(=O)COCCOCCNC(=O)[C@H](CCCNC(=N)N)NC(=O)[C@@H](N)Cc1ccccc1)C(=O)O [Inhibitor 2, FR-peg-G-pipecolinyl-NQEQV] (H-FR[AEEA]G[Pip]NQEQV-OH; N-terminus assumed)
- fraction of inhibitor cleaved by APCE (APCE [3]; 1 h incubation, LC/MS): ~6%
- hydrolysis of inhibitor by APCE (APCE [3]): slowly hydrolyzed

Molecule: CC(C)[C@H](NC(=O)[C@H](CCC(N)=O)NC(=O)[C@H](CCC(=O)O)NC(=O)[C@H](CCC(N)=O)NC(=O)[C@H](CC(N)=O)NC(=O)[C@@H]1CCCCN1C(=O)CNC(=O)COCCOCCNC(=O)CNC(=O)[C@@H](N)Cc1ccccc1)C(=O)O [Inhibitor 3, FG-peg-G-pipecolinyl-NQEQV] (H-FG[AEEA]G[Pip]NQEQV-OH; N-terminus assumed)
- change of Ki relative to inhibitor 2 (P7 Arg replaced with Gly) (APCE [4]; printed as Ki reduced): ~4 fold

Molecule: N=C(N)NCCC[C@H](NC(=O)[C@@H](N)Cc1ccccc1)C(=O)NCCOCCOCC(=O)NCC(=O)N1CCCC[C@H]1C(N)=O [Inhibitor 11, FR-peg-G-pipecolinamide] (H-FR[AEEA]G[Pip]-NH2; N-terminus assumed)
- inhibitory effect on APCE (APCE [4]): lacked inhibitory properties

Molecule: Cc1cc(=O)oc2cc(NC(=O)[C@@H]3CCCN3C(=O)CNC(=O)OCc3ccccc3)ccc12 [Z-GP-AMC, benzyloxycarbonyl- (Z-) Gly-Pro-AMC] (Cbz-Gly-Pro-{AMC})
- increase in catalytic efficiency of recombinant FAP as opposed to Gly-Pro-AMC (recombinant FAP): ~18 fold
- kcat, APCE (APCE [2]): 0.607 ± 0.02 s⁻¹
- Km (APCE [2]): 90 ± 9 µM

Molecule: CC(=O)NCC(=O)N1CCCC1C#N (stereo not drawn) [acetyl-Gly-Pro-nitrile]
- Ki (DPPIV [5]): 61 µM
- Ki (FAP): 6.8 µM

Molecule: APCE (Homo sapiens)
- Km [6]: 21 ± 2 µM
- kcat [6]: 1.17 ± 0.0383 s⁻¹
- kcat/Km [6]: 55000 M⁻¹ s⁻¹
- Km [7]: 70 ± 6 µM
- kcat [7]: 0.922 ± 0.025 s⁻¹
- kcat/Km [7]: 13200 M⁻¹ s⁻¹

Molecule: FR-peg-G-pipecolinic acid
- inhibitory effect on APCE (APCE [4]): neither of which appeared to have any inhibitory effect

Molecule: NQEQV
- inhibitory effect on APCE (APCE [4]): neither of which appeared to have any inhibitory effect

— PMC4470291 (Biochemistry, 2009)
